In ChEMBL document CHEMBL2040747, “Synthesis and biological evaluation of isoxazole, oxazole, and oxadiazole containing heteroaryl analogs of biaryl ureas as DGAT1 inhibitors” (Eur J Med Chem, 2012):
In brackets after ≈: the same amount, converted by molar mass.

Tests used:
[1] = molecular target: Diacylglycerol O-acyltransferase 1 (Homo sapiens) (UniProt O75907); test: Inhibition of human DGAT1 assessed as conversion of [14C]-oleoyl-CoA to [14C]-triglyceride at 1 uM after 10 mins by scintillation counting
Diacylglycerol O-acyltransferase 1 (Homo sapiens), sequence (O75907 whole entry, looked up): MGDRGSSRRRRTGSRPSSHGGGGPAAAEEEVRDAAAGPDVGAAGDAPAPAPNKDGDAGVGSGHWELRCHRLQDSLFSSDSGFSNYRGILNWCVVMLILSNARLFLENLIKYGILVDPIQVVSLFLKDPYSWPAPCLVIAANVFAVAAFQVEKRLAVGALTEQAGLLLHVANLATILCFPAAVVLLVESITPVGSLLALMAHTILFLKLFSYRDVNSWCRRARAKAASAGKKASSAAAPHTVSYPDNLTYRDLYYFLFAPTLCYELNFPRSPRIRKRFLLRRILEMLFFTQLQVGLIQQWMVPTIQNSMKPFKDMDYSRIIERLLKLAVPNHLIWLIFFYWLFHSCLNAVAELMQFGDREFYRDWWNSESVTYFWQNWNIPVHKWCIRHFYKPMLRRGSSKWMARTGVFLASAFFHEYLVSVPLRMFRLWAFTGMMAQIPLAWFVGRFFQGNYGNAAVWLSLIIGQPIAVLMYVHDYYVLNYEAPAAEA

Mus musculus = test: Antiobesity activity in Swiss mouse assessed as reduction in plasma triglyceride level at 3 mg/kg, po measured after 4 hrs by fat tolerance test; format: functional; design: scale not given: the % may be the effect or the level left
Summary of the method: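 Fasted Swiss mice (4-5 weeks, 25-30 g) gavaged with test compound at 3 mg/kg as a suspension in 0.5% CMC with Tween 80, or with vehicle. Olive oil bolus (10 ml/kg) given 1 h later. Plasma TG measured by kit at 1, 2, 3 and 4 h. AUC0-4h expressed relative to vehicle (100%). Mean ± SEM, n = 8.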

[2] = Aqueous solubility of the compound at pH 7.4 after 24 hrs; format: physicochemical; settings: aqueous medium

| SMILES | inhibition [1] | solubility at 24 h [2] | Activity (Mus musculus) |
| --- | --- | --- | --- |
| Cc1ccccc1S(=O)(=O)NC(=O)Nc1ccc(-c2cc(C(=O)N[C@H](C(=O)O)C(C)C)on2)cc1 | 26% | – | – |
| CC(C)[C@H](NC(=O)c1nc(-c2ccc(NC(=O)Nc3ccccc3Cl)cc2)no1)C(=O)O | 62% | – | – |
| CC(C)[C@H](NC(=O)c1ncc(-c2ccc(NC(=O)Nc3cccc(Cl)c3)cc2)o1)C(=O)O | 72% | – | – |
| CC(C)[C@H](NC(=O)c1cc(-c2ccc(NC(=S)Nc3ccccc3F)cc2)no1)C(=O)O | 72% | – | – |
| CC(C)[C@H](NC(=O)c1ncc(-c2ccc(NC(=O)Nc3ccc(Cl)cc3F)cc2)o1)C(=O)O | 70% | – | – |
| CC(C)[C@H](NC(=O)c1nc(-c2ccc(NC(=O)Nc3ccc(F)cc3F)cc2)no1)C(=O)O | 75% | – | – |
| CC(C)[C@H](NC(=O)c1nc(-c2ccc(NC(=O)Nc3ccc(Cl)cc3)cc2)no1)C(=O)O | 40% | – | – |
| CC(C)[C@H](NC(=O)c1ncc(-c2ccc(NC(=O)Nc3ccc(Cl)cc3)cc2)o1)C(=O)O | 59% | – | – |
| CC(C)[C@H](NC(=O)c1ccc(-c2ccc(Nc3nc4ccc(F)cc4s3)cc2)cc1)C(=O)O | – | 10 µg/mL (≈ 21.6 µM) | 84% |
| CC(C)[C@H](NC(=O)c1cc(-c2ccc(Nc3nc4ccc(F)cc4s3)cc2)no1)C(=O)O | – | 60 µg/mL (≈ 132 µM) | 29% |
| CC(C)[C@H](NC(=O)c1ncc(-c2ccc(NC(=O)Nc3ccccc3Cl)cc2)o1)C(=O)O | 80% | – | – |
| CC(C)[C@H](NC(=O)c1ncc(-c2ccc(NC(=O)Nc3ccc(Cl)cc3Oc3ccccc3)cc2)o1)C(=O)O | 91% | – | – |
| CC(C)[C@H](NC(=O)c1nc(-c2ccc(NC(=O)Nc3cccc(Cl)c3)cc2)no1)C(=O)O | 71% | – | – |
| CC(C)[C@H](NC(=O)c1cc(-c2ccc(NS(=O)(=O)c3c(F)cccc3F)cc2)no1)C(=O)O | 23% | – | – |
| Cc1ccc(NC(=O)Nc2ccc(-c3cnc(C(=O)N[C@H](C(=O)O)C(C)C)o3)cc2)cc1C | 69% | – | – |
| CC(C)[C@H](NC(=O)c1cc(-c2ccc(NC(=O)Nc3ccc(Cl)cc3Oc3ccccc3)cc2)no1)C(=O)O | 91% | 140 µg/mL (≈ 255 µM) | 35% |
| CC(C)[C@H](NC(=O)c1cc(-c2ccc(OCc3ccc(F)cc3)cc2)no1)C(=O)O | 18% | – | – |
| COc1ccc(NC(=O)Nc2ccc(-c3cc(C(=O)N[C@H](C(=O)O)C(C)C)on3)cc2)cc1 | – | 430 µg/mL (≈ 950 µM) | 90% |
| CC(C)[C@H](NC(=O)c1nc(-c2ccc(NC(=O)Nc3ccc(F)cc3)cc2)no1)C(=O)O | 61% | – | – |
| Cc1ccc(NC(=O)Nc2ccc(-c3noc(C(=O)N[C@H](C(=O)O)C(C)C)n3)cc2)cc1 | 61% | – | – |
| CC(C)[C@H](NC(=O)c1cc(-c2ccc(NC(=O)[C@H](O)c3ccccc3)cc2)no1)C(=O)O | 59% | – | – |

Continued, in another order:

| inhibition [1] | solubility at 24 h [2] | SMILES | Activity (Mus musculus) |
| --- | --- | --- | --- |
| 90% | – | CC(C)[C@H](NC(=O)c1cc(-c2ccc(NC(=O)Nc3ccccc3Cl)cc2)no1)C(=O)O | – |
| 44% | – | CC(C)[C@H](NC(=O)c1cc(-c2ccc(NC(=O)c3ccc(F)cc3)cc2)no1)C(=O)O | – |
| 84% | – | CC(C)[C@H](NC(=O)c1cc(-c2ccc(NC(=O)Nc3ccc(Cl)cc3)cc2)no1)C(=O)O | – |
| 80% | 380 µg/mL (≈ 871 µM) | Cc1ccc(NC(=O)Nc2ccc(-c3cc(C(=O)N[C@H](C(=O)O)C(C)C)on3)cc2)cc1 | 79% |
| 85% | – | CC(C)[C@H](NC(=O)c1cc(-c2ccc(NC(=O)Nc3ccc(F)cc3F)cc2)no1)C(=O)O | – |
| 83% | – | Cc1ccc(NC(=O)Nc2ccc(-c3cc(C(=O)N[C@H](C(=O)O)C(C)C)on3)cc2)cc1C | – |
| 75% | – | CC(C)[C@H](NC(=O)c1ncc(-c2ccc(NC(=O)Nc3cccc(C(F)(F)F)c3)cc2)o1)C(=O)O | – |
| 84% | – | CC(C)[C@H](NC(=O)c1cc(-c2ccc(NC(=O)Nc3cccc(Cl)c3)cc2)no1)C(=O)O | – |
| 78% | – | CC(C)[C@H](NC(=O)c1cc(-c2ccc(NC(=O)Nc3ccc(F)cc3)cc2)no1)C(=O)O | – |
| 90% | – | CC(C)[C@H](NC(=O)c1cc(-c2ccc(NC(=O)Nc3ccc(Cl)cc3F)cc2)no1)C(=O)O | – |
| 16% | – | CC(C)[C@H](NC(=O)c1cc(-c2ccc(NC(=O)C(=O)Nc3cccc(C(F)(F)F)c3)cc2)no1)C(=O)O | – |
| 85% | – | CC(C)[C@H](NC(=O)c1cc(-c2ccc(NC(=O)Nc3cccc(C(F)(F)F)c3)cc2)no1)C(=O)O | – |
| 48% | – | CC(C)[C@H](NC(=O)c1nc(-c2ccc(NC(=O)Nc3cccc(C(F)(F)F)c3)cc2)no1)C(=O)O | – |
